Pf Dd2 inh: blocks growth of Plasmodium falciparum Dd2 parasites; P. falciparum Dd2 growth, SYBR Green, 72 h; hits give low values; activity change, % at 10 µM; 94,000 compounds, 2.3% hits; in the data active = activity change below about -80%; inconclusive = no clear call, values can overlap the other calls
GASC1 inh: blocks human GASC-1 (KDM4C) demethylase activity; inhibition, % at 12.5 µM; GST-KDM4C 2-372, H3K9me3 peptide, LANCE TR-FRET; Q9H3R0; 96,000 compounds, 0.15% hits;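 active = mean replicate inhibition above about 25%, with at least 55% of replicates also reaching it, limit read from the data, passing the limit was not always enough; inconclusive = only one of those two conditions met; inactive = neither condition met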
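material = GST-tagged GASC-1 (JMJD2C) catalytic fragment, aa 2-372 | amount = enzyme final amount 10 nM | medium = HEPES buffer, pH 7.5, plus ascorbate | also added = H3K9me3 peptide substrate, Fe(II), 2-oxoglutarate | dosing = single dose | times = 30 min demethylation and 1 h detection at room temperature | detection = LANCE TR-FRET | read-out basis = Fall in 671/618 emission ratio as inhibition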
IDH1 mut inh: inhibitors of human IDH1 R132H. IDH1 R132H reductase, diaphorase/resazurin fluorescence, 60 min. inhibition, % at 10 µM. 70,000 compounds, 0.18% hits; in the data active = inhibition above about 34%; inconclusive = no clear call, values can overlap the other calls; inactive = below about 11%;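 note: 0% = DMSO and 100% = no enzyme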
Target sequence (O75874 whole entry R132H): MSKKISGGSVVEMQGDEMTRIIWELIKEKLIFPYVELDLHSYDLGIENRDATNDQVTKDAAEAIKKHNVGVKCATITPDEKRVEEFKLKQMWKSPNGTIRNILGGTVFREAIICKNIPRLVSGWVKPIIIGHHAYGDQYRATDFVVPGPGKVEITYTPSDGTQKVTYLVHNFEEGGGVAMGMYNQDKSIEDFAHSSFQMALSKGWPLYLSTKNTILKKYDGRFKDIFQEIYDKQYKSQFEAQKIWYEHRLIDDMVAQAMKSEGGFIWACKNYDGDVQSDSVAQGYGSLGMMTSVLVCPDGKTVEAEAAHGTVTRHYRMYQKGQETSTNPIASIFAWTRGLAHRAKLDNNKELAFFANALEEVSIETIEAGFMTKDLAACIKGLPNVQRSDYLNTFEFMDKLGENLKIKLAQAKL
T cruzi growth: blocks T. cruzi growth in NIH3T3 culture. T. cruzi beta-gal in NIH3T3, GalScreen luminescence, 90 h. inhibition, % at 8.34 µM. 77,000 compounds, 5.9% hits;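 active = mean inhibition above about 93%, with at least 55% of replicates each passing it, limit read from the data, passing the limit was not always enough; inconclusive = only one of those two conditions holds; inactive = neither condition holds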
* hit, by the source's call; ? = inconclusive; · = no result shown; ! = not active in a repeat. The list is not random: actives were taken first. Their share in the collection is about 5.9%.

SMILES	Pf Dd2 inh	GASC1 inh	IDH1 mut inh	T cruzi growth
COc1ccc(C#Cc2cnc3c(c2)C(=O)N([C@H](C)CO)C[C@H](C)[C@H](CN(C)C(=O)c2ccccc2F)O3)cc1	-84*	-2	-2	60
C[C@@H]1CCCCO[C@H](CN(C)CC2CCCCC2)[C@@H](C)CN([C@H](C)CO)C(=O)c2cc(NS(=O)(=O)c3ccc(F)cc3)ccc2O1	1	-2	·	37
CCCN(C)C[C@H]1Oc2cc(C#CC3CCCC3)ccc2S(=O)(=O)N([C@H](C)CO)C[C@H]1C	-84*	4	0	75
Cc1cc(C(=O)Nc2cccc3c2O[C@H](CN(C)Cc2ccc(C(=O)Nc4ccccc4N)cc2)[C@@H](C)CN([C@H](C)CO)C3=O)n(C)n1	-88*	17	·	98
O=C(C1CCCC1)N1CC(=O)N2[C@H](CO)[C@@H](c3ccc(C#CCc4ccccc4)cc3)[C@@H]2C1	?	0	·	·
COc1cccc(S(=O)(=O)Nc2ccc3c(c2)[C@H]2C[C@H](CC(=O)N(C)C)O[C@@H](CO)[C@H]2O3)c1	20	1	0	45
COc1ccc2c3c([nH]c2c1)[C@H](CO)N(Cc1cc(F)ccc1F)CC31CCN(C(C)=O)CC1	-90*	-2	·	·
C[C@@H]1CN([C@H](C)CO)C(=O)c2c(c3ccccc3n2C)-c2ccccc2CO[C@@H]1CN(C)C(=O)c1cc(Cl)cc(Cl)c1	-92*	-2	·	·
COc1ccc2c3c([nH]c2c1)[C@@H](CO)N(C(=O)c1cccc(F)c1)CC31CCN(C(=O)c2ccccc2)CC1	-88*	-1	·	·
C[C@H](CO)N1C[C@H](C)[C@H](CN(C)CC2CC2)Oc2cc(-c3ccccc3)ccc2S1(=O)=O	-40	-2	-1	37
OC[C@@H]1CC[C@@H]2O[C@H](CCc3ccc(C#Cc4ccccc4)cc3)[C@H](n3cc(-c4ccccc4)nn3)C[C@@H]2O1	-84*	·	·	·
C[C@@H]1CN([C@@H](C)CO)C(=O)Cc2cc(NC(=O)C3CCCCC3)ccc2O[C@H]1CN(C)C(=O)Nc1ccc2c(c1)OCO2	-25	1	0	-1
Cc1noc(C)c1NC(=O)N[C@@H]1C=C[C@@H](CC(=O)Nc2ccc(-c3ccccc3)cc2)O[C@@H]1CO	17	-1	0	-6
CCCC#Cc1ccc2c(c1)O[C@H](CN(C)C)[C@@H](C)CN([C@@H](C)CO)S2(=O)=O	-38	0	-1	95
OC[C@@H]1[C@H](c2ccc(-c3cccc(F)c3)cc2)[C@@H]2CN(CCC(F)(F)F)CCCCN12	-11	0	·	91
COc1cccc(C#Cc2cnc3c(c2)C(=O)N([C@@H](C)CO)C[C@H](C)[C@@H](CN(C)C(=O)C2CCOCC2)O3)c1	-83*	-2	-11	·
C[C@@H]1CN([C@H](C)CO)S(=O)(=O)c2ccc(C3=CCCC3)cc2O[C@H]1CN(C)Cc1ccccc1	-55	1	-4	93
COc1ccc(S(=O)(=O)N(C)C[C@H]2OCCCC[C@@H](C)Oc3ccc(NC(=O)Nc4ccc(C(F)(F)F)cc4)cc3C(=O)N([C@@H](C)CO)C[C@H]2C)cc1	-85*	1	·	89
OC[C@@H]1[C@@H](c2ccccc2)C2(CN(Cc3ccccc3F)C2)N1Cc1ccccc1F	-88*	-2	·	·
C[C@H]1CN([C@@H](C)CO)C(=O)Cc2cc(NC(=O)Nc3ccc(C(F)(F)F)cc3)ccc2O[C@@H]1CN(C)S(=O)(=O)c1ccccc1	27	1	2	·
C[C@@H]1CCCCO[C@H](CN(C)Cc2ccccc2)[C@@H](C)CN([C@@H](C)CO)C(=O)c2cc(N(C)C)ccc2O1	-22	-3	-3	19
CCCNC(=O)Nc1ccc2c(c1)C(=O)N(C)C[C@@H](OC)[C@H](C)CN(Cc1ccccc1)[C@H](C)CO2	·	2	0	23
CCCC#Cc1ccc2c(c1)[C@H]1[C@H](CCN1Cc1ccccc1F)[C@@H](CO)N2	-83*	0	·	·
Cc1ccccc1S(=O)(=O)N(C)C[C@@H]1OCc2ccccc2-c2ccccc2C(=O)N([C@@H](C)CO)C[C@H]1C	-52	0	·	87
CCC(=O)N1CCC2(CC1)CN(C(=O)NC1CCCC1)[C@H](CO)c1c2c2ccc(OC)cc2n1C	-38	0	·	·
SMILES	Pf Dd2 inh	GASC1 inh	IDH1 mut inh	T cruzi growth
C[C@@H]1CN([C@@H](C)CO)C(=O)c2c(c3ccccc3n2C)-c2ccccc2CO[C@H]1CN(C)Cc1ccc(Oc2ccccc2)cc1	-78	-7	·	·
C[C@H]1CN([C@@H](C)CO)C(=O)c2cc(NC(=O)CCCCCC(=O)Nc3ccccc3N)ccc2O[C@H]1CN(C)Cc1ccc(C(F)(F)F)cc1	-25	1	·	90
COc1c(O)cc(-c2oc3cc(O)cc(O)c3c(=O)c2O[C@@H]2O[C@@H](C)[C@H](O)[C@@H](O)[C@H]2O)cc1O	·	·	-1	·
CO[C@H]1CN(C)C(=O)c2cc(NS(C)(=O)=O)ccc2OC[C@H](C)N(C(=O)CC2CC2)C[C@H]1C	-31	14	45*	23
C[C@H]1CN([C@@H](C)CO)C(=O)c2c(c3ccccc3n2C)-c2ccccc2CO[C@@H]1CN(C)C(=O)Nc1ccc(-c2ccccc2)cc1	-89*	-4	·	·
COc1ccc(C#Cc2cnc3c(c2)C(=O)N([C@@H](C)CO)C[C@@H](C)[C@@H](CN(C)C)O3)cc1	-58	-1	0	74
CN1C(=O)c2cc(NC(=O)Nc3ccccc3Cl)ccc2OC[C@H]2O[C@@H](CC(=O)O)CC[C@@H]21	5	49*	·	14
C[C@@H]1CCCCO[C@H](CN(C)C(=O)Nc2ccc(F)cc2)[C@@H](C)CN([C@@H](C)CO)C(=O)c2cc(NS(=O)(=O)c3ccc(Cl)cc3)ccc2O1	-87*	0	·	·
C[C@H](CO)N1C[C@H](C)[C@@H](CN(C)C(=O)Nc2ccc(F)cc2)Oc2ccc(NC(=O)Nc3ccc(C(F)(F)F)cc3)cc2CC1=O	-88*	-1	2	10
C[C@@H]1CCCCO[C@H](CN(C)C(=O)Nc2ccc(C(F)(F)F)cc2)[C@H](C)CN([C@@H](C)CO)C(=O)c2cc(NS(=O)(=O)c3ccc(F)cc3)ccc2O1	-46	0	-1	79
COc1ccc(S(=O)(=O)N(C)C[C@H]2Oc3c(NC(=O)Nc4ccc5c(c4)OCO5)cccc3C(=O)N([C@@H](C)CO)C[C@H]2C)cc1	-86*	0	·	1
COc1ccc2c3c(n(C)c2c1)[C@@H](CO)N(C(=O)C1CC1)CC31CN(C(=O)Nc2cccc(F)c2)C1	-88*	-2	·	·
N#C[C@@H]1[C@H](c2ccc(C#Cc3ccccc3F)cc2)[C@H](CO)N1C(=O)C1CCC1	-72	0	·	94
CCCC#Cc1ccc([C@@H]2[C@H]3CN(S(=O)(=O)Cc4ccccc4)CCCCN3[C@H]2CO)cc1	-15	-2	·	81
C[C@@H]1CN([C@@H](C)CO)C(=O)c2cc(C#CC3CCCCC3)cnc2O[C@@H]1CN(C)C(=O)C1CCCCC1	-50	?	·	25
Cc1[nH]c2ccccc2c1C(=O)CSc1ncn[nH]1	·	·	0	·
C[C@H]1CN([C@@H](C)CO)S(=O)(=O)c2ccc(C#Cc3ccccc3)cc2O[C@H]1CN(C)C(=O)Cc1ccccn1	-86*	1	-1	69
C[C@@H]1CN([C@@H](C)CO)C(=O)c2cc(NC(=O)Nc3ccccc3)ccc2O[C@@H]1CN(C)C(=O)Nc1cccc2ccccc12	-91*	-7	0	15
C[C@@H]1CN([C@@H](C)CO)C(=O)c2cc(-c3ccccc3)cnc2O[C@@H]1CN(C)C(=O)C1CCOCC1	40	3	-5	60
